Reference: ChEMBL document CHEMBL4825663 (J Med Chem, 2021)
Active and inactive are the calls of the source.

Key:
[1] = Drug distribution in Sprague-Dawley rat kidney at 20 mg/kg, po measured upto 168 hrs in presence of 10 mg/kg encequidar by LC-MS/MS analysis; format: ADME, organism-based; settings: in vivo
MDA-MB-231 = assay: Antitumor activity against human MDA-MB-231 cells xenografted in athymic nude mouse assessed as reduction in tumor growth at 30 mg/kg, po administered every other day for 4 doses in presence 12 mg/kg encequidar and monitored for 70 to 82 days; format: functional, organism-based; settings: time 70-82 day
[2] = Volume of distribution in Sprague-Dawley rat at 6 mg/kg, iv measured upto 24 hrs by LC-MS/MS analysis; format: ADME, organism-based; settings: in vivo
[3] = Drug distribution in BALB/c mouse liver at 20 mg/kg, po measured upto 24 hrs in presence of 10 mg/kg encequidar by LC-MS/MS analysis; format: ADME, organism-based; settings: in vivo
[4] = Ratio of drug concentration in BALB/c mouse kidney to plasma at 20 mg/kg, po measured upto 24 hrs in presence of 10 mg/kg encequidar by LC-MS/MS analysis; format: ADME, organism-based
[5] = AUClast in Sprague-Dawley rat at 6 mg/kg, iv measured upto 24 hrs by LC-MS/MS analysis; format: ADME, organism-based; design: route intravenous, dose 6 mg/kg, time <=24; settings: in vivo
NCI-H460 [6] = assay: Antitumor activity against human NCI-H460 cells xenografted in athymic nude mouse assessed as median tumor growth delay at 18 mg/kg, iv administered every other day for 4 doses and monitored for 48 days; format: functional; settings: time 48 day
Summary of the method: (§1)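 Female athymic NCr-nu mice carried subcutaneous NCI-H460 xenografts. […] Tumor weights and body weights were followed for 48 days after implantation. Read-out was median tumor growth delay.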

NCI-H460 [7] = assay: Antitumor activity against human NCI-H460 cells xenografted in athymic nude mouse assessed as median tumor growth delay at 50 mg/kg, po administered every other day for 4 doses in presence of 20 mg/kg encequidar and monitored for 48 days; format: functional; settings: time 48 day
Summary of the method: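 Female athymic NCr-nu mice bearing subcutaneous NCI-H460 human lung tumor xenografts. Paclitaxel (30, 40 or 50 mg/kg) and the P-gp inhibitor (12, 16 or 20 mg/kg; ratio 2.5:1) given together as one oral gavage solution every other day for four doses. IV paclitaxel (18 and 24 mg/kg) on the same schedule for comparison. Tumor weights and body weights followed for 48 days after implantation. Read-out: median tumor growth delay.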

[8] = Neurotoxicity in Sprague-Dawley rat assessed as reduction in nociceptive threshold at 6 mg/kg, iv measured after day 5, 7, 11 and 14; format: toxicity, organism-based; settings: in vivo
Summary of the method: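 Healthy rats received IV paclitaxel (Taxol) at 0 (vehicle), 3 or 6 mg/kg, four times at 2-day intervals (cumulative 12 or 24 mg/kg), n = 5/group. Paw pressure threshold (mmHg to elicit response, back paws) was measured by Randall–Selitto test. Data were analysed by one-way ANOVA, then Dunnett's test versus control.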

[9] = Oral bioavailability in Sprague-Dawley rat at 20 mg/kg measured upto 24 hrs by LC-MS/MS analysis; format: ADME, organism-based; settings: in vivo
[10] = Toxicity in athymic nude mouse xenografted with human NCI-H460 cells assessed as mortality at 18 to 24 mg/kg, iv administered every other day for 4 doses monitored for 48 days; format: organism-based; settings: in vivo, 1152 h, dose 18-24 mg/kg, time 48 day
Summary of the method: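 Female athymic NCr-nu mice carried subcutaneous NCI-H460 human lung tumor xenografts. Paclitaxel was given IV at 18 or 24 mg/kg every other day for four doses. Animals were followed for 48 days after tumor implantation, with individual body weights and mortality recorded alongside tumor weights.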

NCI-H460 [11] = assay: Antitumor activity against human NCI-H460 cells xenografted in athymic nude mouse assessed as median tumor growth delay at 40 mg/kg, po administered every other day for 4 doses in presence of 16 mg/kg encequidar and monitored for 48 days; format: functional; settings: time 48 day; summary of the method: as §1
[12] = Oral bioavailability in Beagle dog at 10 mg/kg measured upto 48 hrs by LC-MS/MS analysis; format: ADME, organism-based, Canis lupus familiaris; settings: in vivo
Summary of the method: (§2)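 Plasma pharmacokinetics in male Sprague-Dawley rats and male Beagle dogs (n = 3 per species), each given a single dose by IV at 3 mg/kg and by PO at 10 mg/kg. Cmax, Tmax, T1/2 and AUClast were derived for each route. F (%) was calculated from the PO and IV AUClast.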

[13] = biological target: ATP-binding cassette sub-family C member 3 (Homo sapiens, UniProt O15438); assay: Inhibition of […]-stimulated MRP3 ATPase activity (unknown origin) in presence of GSH
[14] = Toxicity in Sprague-Dawley rat at 200 mg/kg, po administered as repeated dose and measured upto 13 weeks; format: organism-based; settings: in vivo, 2184 h
[15] = biological target: ATP-binding cassette sub-family C member 2 (Homo sapiens, UniProt Q92887); assay: Inhibition of sulfasalazine-stimulated MRP2 ATPase activity (unknown origin) in presence of GSH
[16] = AUClast in Sprague-Dawley rat at 10 mg/kg, po measured upto 48 hrs by LC-MS/MS analysis; format: ADME, organism-based; design: route oral, dose 10 mg/kg, time <=48; settings: in vivo
Summary of the method: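 Single dose in male Sprague-Dawley rats and male Beagle dogs (n = 3 per species), given 3 mg/kg IV or 10 mg/kg PO. Plasma was sampled to derive Cmax, Tmax, T1/2 and AUClast by each route. Oral bioavailability (F) was calculated from the PO and IV AUClast.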

[17] = Toxicity in Beagle dog assessed as histiocytosis in lymph nodes at >= 100 mg/kg, po and measured after 13 weeks; format: organism-based, Canis lupus familiaris; settings: in vivo, 2184 h
[18] = Tmax in Beagle dog at 10 mg/kg, po measured upto 48 hrs by LC-MS/MS analysis; settings: in vivo
[19] = Toxicity in Sprague-Dawley rat assessed as enlargement of mesenteric lymph nodes at >= 50 mg/kg, po and measured after 4 to 13 weeks; format: organism-based, Mesenteric lymph node; settings: in vivo, time 4-13 weeks
Cytochrome P450 3A5 = Cytochrome P450 3A5 (Homo sapiens, UniProt P20815); assay: Drug metabolism assessed as human CYP3A5-mediated metabolism; format: ADME; settings: recombinant enzyme
[20] = Half life in Beagle dog at 3 mg/kg, iv measured upto 48 hrs by LC-MS/MS analysis; format: ADME, organism-based, Canis lupus familiaris; settings: in vivo; summary of the method: as §2

Cytochrome P450 3A5, sequence (P20815 whole entry): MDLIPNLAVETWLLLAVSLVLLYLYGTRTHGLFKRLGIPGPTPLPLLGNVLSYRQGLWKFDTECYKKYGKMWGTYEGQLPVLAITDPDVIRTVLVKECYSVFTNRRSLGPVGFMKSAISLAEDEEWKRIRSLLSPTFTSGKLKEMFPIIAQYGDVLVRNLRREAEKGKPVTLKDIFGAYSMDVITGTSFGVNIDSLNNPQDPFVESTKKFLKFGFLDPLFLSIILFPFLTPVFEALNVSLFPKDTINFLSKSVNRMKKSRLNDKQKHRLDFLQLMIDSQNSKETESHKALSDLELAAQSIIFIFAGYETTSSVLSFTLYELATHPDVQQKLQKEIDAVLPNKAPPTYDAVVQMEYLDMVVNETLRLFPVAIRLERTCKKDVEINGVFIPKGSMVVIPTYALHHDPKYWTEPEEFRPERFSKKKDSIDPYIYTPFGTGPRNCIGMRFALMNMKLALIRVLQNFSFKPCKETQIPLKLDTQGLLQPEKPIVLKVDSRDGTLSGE
ATP-binding cassette sub-family C member 2, sequence (Q92887 whole entry): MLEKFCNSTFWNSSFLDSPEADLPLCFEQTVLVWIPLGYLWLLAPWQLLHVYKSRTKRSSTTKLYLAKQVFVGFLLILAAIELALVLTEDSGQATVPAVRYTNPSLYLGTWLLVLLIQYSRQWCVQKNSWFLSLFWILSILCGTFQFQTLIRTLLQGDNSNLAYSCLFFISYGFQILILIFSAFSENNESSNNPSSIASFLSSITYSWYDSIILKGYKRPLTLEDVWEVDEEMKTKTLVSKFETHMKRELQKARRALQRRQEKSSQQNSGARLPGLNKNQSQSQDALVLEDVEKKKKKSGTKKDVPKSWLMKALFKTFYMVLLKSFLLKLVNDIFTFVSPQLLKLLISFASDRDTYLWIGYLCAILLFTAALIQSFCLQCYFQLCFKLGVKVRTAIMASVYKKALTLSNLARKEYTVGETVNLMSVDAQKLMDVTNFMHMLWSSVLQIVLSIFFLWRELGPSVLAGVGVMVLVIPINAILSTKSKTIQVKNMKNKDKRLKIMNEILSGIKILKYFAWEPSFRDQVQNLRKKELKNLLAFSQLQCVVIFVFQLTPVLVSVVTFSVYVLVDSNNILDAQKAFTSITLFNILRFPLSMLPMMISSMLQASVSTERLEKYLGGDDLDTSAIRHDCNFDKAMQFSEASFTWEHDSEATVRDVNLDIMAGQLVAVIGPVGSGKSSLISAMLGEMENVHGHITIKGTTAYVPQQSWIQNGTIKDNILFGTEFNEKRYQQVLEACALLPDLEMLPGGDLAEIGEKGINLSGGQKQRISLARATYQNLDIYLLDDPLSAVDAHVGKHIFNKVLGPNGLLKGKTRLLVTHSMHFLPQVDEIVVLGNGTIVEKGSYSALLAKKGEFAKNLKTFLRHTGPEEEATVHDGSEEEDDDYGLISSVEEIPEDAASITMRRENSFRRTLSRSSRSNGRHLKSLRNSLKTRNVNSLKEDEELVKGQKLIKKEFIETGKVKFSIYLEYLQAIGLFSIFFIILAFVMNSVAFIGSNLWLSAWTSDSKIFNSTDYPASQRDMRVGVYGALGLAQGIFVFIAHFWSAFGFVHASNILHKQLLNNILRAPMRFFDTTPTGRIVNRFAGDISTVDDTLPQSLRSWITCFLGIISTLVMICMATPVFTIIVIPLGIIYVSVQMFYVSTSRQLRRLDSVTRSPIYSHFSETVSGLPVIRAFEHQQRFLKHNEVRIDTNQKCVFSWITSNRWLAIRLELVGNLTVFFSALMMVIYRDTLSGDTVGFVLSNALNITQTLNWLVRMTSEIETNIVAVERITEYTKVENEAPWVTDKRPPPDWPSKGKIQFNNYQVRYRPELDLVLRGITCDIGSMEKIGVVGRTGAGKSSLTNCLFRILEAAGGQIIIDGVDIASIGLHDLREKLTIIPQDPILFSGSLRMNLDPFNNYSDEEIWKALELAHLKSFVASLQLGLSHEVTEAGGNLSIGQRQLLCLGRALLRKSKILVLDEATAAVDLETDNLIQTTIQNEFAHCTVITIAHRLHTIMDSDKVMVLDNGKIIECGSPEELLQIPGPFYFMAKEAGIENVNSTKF
ATP-binding cassette sub-family C member 3, sequence (O15438 whole entry): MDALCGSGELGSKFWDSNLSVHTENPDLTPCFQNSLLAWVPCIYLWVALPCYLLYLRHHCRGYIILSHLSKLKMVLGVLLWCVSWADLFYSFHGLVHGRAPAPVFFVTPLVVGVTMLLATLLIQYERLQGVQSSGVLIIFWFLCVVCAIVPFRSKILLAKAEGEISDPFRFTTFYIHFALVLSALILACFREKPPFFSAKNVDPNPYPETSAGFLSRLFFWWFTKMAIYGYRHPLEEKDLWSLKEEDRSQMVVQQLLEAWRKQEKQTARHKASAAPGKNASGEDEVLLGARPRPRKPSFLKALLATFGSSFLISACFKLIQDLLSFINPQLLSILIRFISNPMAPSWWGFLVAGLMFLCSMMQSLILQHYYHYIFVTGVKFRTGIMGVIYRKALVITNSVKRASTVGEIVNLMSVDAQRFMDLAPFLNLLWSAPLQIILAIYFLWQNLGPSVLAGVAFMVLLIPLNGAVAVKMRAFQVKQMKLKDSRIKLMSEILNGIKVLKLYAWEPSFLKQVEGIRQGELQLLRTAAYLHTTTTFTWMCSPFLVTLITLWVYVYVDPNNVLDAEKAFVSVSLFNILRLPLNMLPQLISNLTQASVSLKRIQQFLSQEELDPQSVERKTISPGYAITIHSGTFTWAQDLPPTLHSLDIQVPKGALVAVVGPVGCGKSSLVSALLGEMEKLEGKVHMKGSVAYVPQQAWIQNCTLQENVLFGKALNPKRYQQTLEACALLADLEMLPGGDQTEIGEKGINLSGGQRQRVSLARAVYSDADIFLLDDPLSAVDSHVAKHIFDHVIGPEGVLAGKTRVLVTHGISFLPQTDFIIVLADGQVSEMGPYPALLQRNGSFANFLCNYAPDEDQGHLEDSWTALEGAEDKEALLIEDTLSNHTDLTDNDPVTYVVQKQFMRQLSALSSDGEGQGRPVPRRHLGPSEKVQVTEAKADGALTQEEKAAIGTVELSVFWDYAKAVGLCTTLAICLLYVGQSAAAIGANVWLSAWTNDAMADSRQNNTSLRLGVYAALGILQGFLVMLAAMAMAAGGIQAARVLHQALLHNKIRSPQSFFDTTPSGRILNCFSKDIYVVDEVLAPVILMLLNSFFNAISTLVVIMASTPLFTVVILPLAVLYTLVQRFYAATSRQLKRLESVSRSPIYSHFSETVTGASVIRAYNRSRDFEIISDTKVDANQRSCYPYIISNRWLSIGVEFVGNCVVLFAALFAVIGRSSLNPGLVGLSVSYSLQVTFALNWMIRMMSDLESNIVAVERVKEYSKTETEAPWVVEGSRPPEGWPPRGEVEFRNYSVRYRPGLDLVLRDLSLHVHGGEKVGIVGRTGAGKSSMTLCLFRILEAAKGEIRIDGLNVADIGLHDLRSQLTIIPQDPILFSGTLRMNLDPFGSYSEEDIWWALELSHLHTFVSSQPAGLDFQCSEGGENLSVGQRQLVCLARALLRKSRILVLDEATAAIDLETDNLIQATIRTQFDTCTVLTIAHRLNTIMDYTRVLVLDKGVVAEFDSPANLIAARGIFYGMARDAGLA

For `CC(=O)O[C@H]1C(=O)[C@@]2(C)[C@H]([C@H](OC(=O)c3ccccc3)[C@]3(O)C[C@H](OC(=O)[C@H](O)[C@@H](NC(=O)c4ccccc4)c4ccccc4)C(C)=C1C3(C)C)[C@]1(OC(C)=O)CO[C@@H]1C[C@@H]2O` [PACLITAXEL], the Drug uptake [1] was “Active”, the Activity (MDA-MB-231) was “Active” and the Vd [2] was 23.6 L/kg. The Drug uptake [3] was “Active”, the Kp at 24 h [4] was over 1 and the AUC(0-t) at 24 h [5] was 2730 ng·h/mL. The Time (NCI-H460 [6]) was 8.5 days, the Time (NCI-H460 [7]) was 12.7 days and the Activity [8] was “Toxic”. For the same compound, the bioavailability [9] was 3.4%, the Activity [10] was “Non-Toxic” and the Time (NCI-H460 [11]) was 8.7 days.

With `COc1cc2c(cc1OC)CN(CCc1ccc(-n3nnc(-c4cc(OC)c(OC)cc4NC(=O)c4cc(=O)c5ccccc5o4)n3)cc1)CC2` the bioavailability [12] was 11.2%, the IC50 [13] was over 100 µM and the Activity [14] was “Non-Toxic”. For the same compound, the IC50 [15] was over 100 µM, the AUC(0-t) at 48 h [16] was 129 ng·h/mL and the Activity [17] was “Toxic”. For the same compound, the Tmax [18] was 13.3 h, the Activity [19] was “Toxic” and the Drug metabolism (Cytochrome P450 3A5) was “Metabolite_Detected”. It also gave a half-life [20] of 16.9 h.
